{"source": "ChEMBL document CHEMBL3397044", "about": "“Discovery and in vitro and in vivo profiles of N-ethyl-N-[2-[3-(5-fluoro-2-pyridinyl)-1H-pyrazol-1-yl]ethyl]-2-(2H-1,2,3-triazol-2-yl)-benzamide as a novel class of dual orexin receptor antagonist” (Bioorg Med Chem, 2015)", "key": {"[1]": {"test_system": "Ribosyldihydronicotinamide dehydrogenase (NQO2) (Homo sapiens)", "test": "Binding affinity to MT3 receptor (unknown origin) at 10 uM"}, "[2]": {"test": "Volume of distribution in Sprague-Dawley rat at 2 mg/kg, iv", "type": "ADME, organism-based", "parameters": "dose 2 mg/kg, route intravenous", "details": "in vivo", "in_short": "(§1)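 Fasted male Sprague–Dawley rats (n = 3) given 2 mg/kg iv. Vd and CL taken from the iv profile. T1/2 calculated as ln2·Vd/CL.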"}, "[3]": {"test": "Tmax in Sprague-Dawley rat at 10 mg/kg, po", "type": "ADME, organism-based", "parameters": "dose 10 mg/kg, route oral", "details": "in vivo", "in_short": "(§2)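 Fasted male rats dosed orally at 10 mg/kg, and male dogs at 3 mg/kg (n = 3). Tmax read from the oral profile. F calculated against the iv arm (rat 2 mg/kg, dog 0.5 mg/kg).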"}, "[4]": {"test_system": "Rattus norvegicus", "test": "Sleep promoting effect in free moving Wistar rat with chronically implanted electrodes assessed as increase in duration of NREM sleep at 10 and 30 mg/kg, ip by polysomnogram recordings method", "type": "functional, organism-based", "parameters": "dose 30 mg/kg", "in_short": "(§3)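 Male Wistar rats, 10 weeks old, implanted under pentobarbital with frontal and parietal EEG screw electrodes plus EMG. Recovered ≥7 days, then singly housed and acclimated, tethered and freely moving. Dosed ip between 18:50 and 19:00, before lights-off. EEG filtered 0.16–30 Hz, EMG 5.3–1000 Hz, scored in 8-s epochs. Sleep latency = first 15 consecutive sleep epochs. Analysed over 2 h; n = 8–10; Dunnett or Steel tests.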"}, "[5]": {"test": "Half life in dog at 0.5 mg/kg, iv", "type": "ADME, organism-based, Canis lupus familiaris", "parameters": "dose 0.5 mg/kg, route intravenous", "details": "in vivo", "in_short": "(§4)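 Male dogs given 0.5 mg/kg iv (n = 3). Vd and CL derived from the iv profile. T1/2 = ln2·Vd/CL.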"}, "[6]": {"test": "Oral bioavailability in dog at 3 mg/kg", "type": "ADME, organism-based, Canis lupus familiaris", "details": "in vivo", "in_short": "as §2"}, "[7]": {"test_system": "Rattus norvegicus", "test": "Sleep promoting effect in free moving Wistar rat with chronically implanted electrodes assessed as increase in duration of REM sleep at 10 and 30 mg/kg, ip after 2 hrs by polysomnogram recordings method", "type": "functional, organism-based", "parameters": "dose 30 mg/kg", "in_short": "as §3"}, "[8]": {"test": "Cmax in free moving Wistar rat with chronically implanted electrodes 3 mg/kg, ip after 0.33 hrs", "type": "ADME, organism-based", "parameters": "dose 3 mg/kg, route intraperitoneal", "details": "in vivo"}, "[9]": {"test": "Volume of distribution in dog at 0.5 mg/kg, iv", "type": "ADME, organism-based, Canis lupus familiaris", "parameters": "dose 0.5 mg/kg, route intravenous", "details": "in vivo", "in_short": "as §4"}, "[10]": {"test": "Ratio of drug level in brain to plasma in Sprague-Dawley rat at 10 mg/kg, po", "details": "read-out: BPR"}, "[11]": {"test": "Drug metabolism in human liver microsomes at 5 uM after 15 mins", "type": "ADME", "details": "read-out: Drug metabolism", "in_short": "(§5)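 Liver microsomes at 1 mg protein/mL with 5 µM compound, incubated 15 min. Value reported as percentage of compound metabolized.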"}, "[12]": {"test": "Oral bioavailability in Sprague-Dawley rat at 10 mg/kg", "type": "ADME, organism-based", "details": "in vivo", "in_short": "as §2"}, "[13]": {"molecular_target": "T1, Orexin/Hypocretin receptor type 1 (Rattus norvegicus) (UniProt P56718)", "T1 sequence (whole entry)": "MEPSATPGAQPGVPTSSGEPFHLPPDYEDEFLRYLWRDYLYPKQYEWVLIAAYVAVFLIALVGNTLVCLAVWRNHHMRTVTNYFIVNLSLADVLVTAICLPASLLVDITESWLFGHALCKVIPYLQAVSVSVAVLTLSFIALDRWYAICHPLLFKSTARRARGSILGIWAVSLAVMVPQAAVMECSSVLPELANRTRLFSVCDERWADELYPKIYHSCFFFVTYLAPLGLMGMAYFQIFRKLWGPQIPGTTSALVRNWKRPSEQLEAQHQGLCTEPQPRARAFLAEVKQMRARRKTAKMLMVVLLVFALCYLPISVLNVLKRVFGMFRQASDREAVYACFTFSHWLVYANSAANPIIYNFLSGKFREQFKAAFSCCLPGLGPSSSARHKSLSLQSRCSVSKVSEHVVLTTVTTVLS", "test": "Antagonist activity against rat OX1 receptor assessed as reduction in [Ala6,12]orexin-A-induced intracellular Ca2+ mobilization incubated for 30 mins by Fluo-4 AM dye based fluorescence assay", "type": "functional, cell-based", "in_short": "(§6)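 Cells seeded at 2.4 × 10⁴/well and cultured for 18 h. Compound added for 30 min at room temperature. Peak fluorescence minus basal was normalised to the maximal [Ala6,12]orexin-A response. Kb = IC50/(1+[L]/EC50). At least three independent runs in duplicate; mean ± SE.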"}, "[14]": {"test_system": "Rattus norvegicus", "test": "Toxicity in Sprague-Dawley rat assessed as effect on rotarod performance at 3 to 30 mg/kg, ip administered 30 mins prior to the test by rotarod test", "details": "in vivo, 0.5 h"}, "[15]": {"test": "Solubility in pH 6.8 phosphate buffer", "type": "physicochemical", "in_short": "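Aqueous solubility measured in pH 6.8 phosphate buffer.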"}, "[16]": {"test": "Drug metabolism in dog liver microsomes at 5 uM after 15 mins", "type": "ADME, Canis lupus familiaris", "details": "read-out: Drug metabolism", "in_short": "as §5"}, "[17]": {"test": "Ratio of drug level in CSF to plasma in Sprague-Dawley rat at 10 mg/kg, po"}, "[18]": {"test": "Drug metabolism in rat liver microsomes at 5 uM after 15 mins", "type": "ADME", "details": "read-out: Drug metabolism", "in_short": "as §5"}, "[19]": {"molecular_target": "T2, Orexin receptor type 2 (Rattus norvegicus) (UniProt P56719)", "T2 sequence (whole entry)": "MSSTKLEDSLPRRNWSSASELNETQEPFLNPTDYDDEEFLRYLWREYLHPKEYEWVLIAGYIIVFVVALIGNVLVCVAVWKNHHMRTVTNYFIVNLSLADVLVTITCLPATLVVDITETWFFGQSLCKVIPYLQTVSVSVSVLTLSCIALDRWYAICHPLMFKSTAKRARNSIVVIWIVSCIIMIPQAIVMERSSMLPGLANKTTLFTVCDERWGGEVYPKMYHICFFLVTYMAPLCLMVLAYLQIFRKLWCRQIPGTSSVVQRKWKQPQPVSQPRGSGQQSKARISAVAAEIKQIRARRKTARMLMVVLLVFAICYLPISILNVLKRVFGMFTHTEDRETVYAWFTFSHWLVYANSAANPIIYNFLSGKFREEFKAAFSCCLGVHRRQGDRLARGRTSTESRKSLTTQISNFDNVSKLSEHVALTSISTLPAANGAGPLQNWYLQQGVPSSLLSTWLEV", "test": "Antagonist activity against rat OX2 receptor assessed as reduction in [Ala6,12]orexin-A-induced intracellular Ca2+ mobilization incubated for 30 mins by Fluo-4 AM dye based fluorescence assay", "type": "functional, cell-based", "in_short": "as §6"}, "[20]": {"test": "Drug excretion in rat bile", "type": "ADME, tissue-based", "details": "read-out: Drug excretion"}, "[21]": {"test": "Half life in Sprague-Dawley rat at 2 mg/kg, iv", "type": "ADME, organism-based", "parameters": "dose 2 mg/kg, route intravenous", "details": "in vivo", "in_short": "as §1"}, "[22]": {"test": "Clearance in dog at 0.5 mg/kg, iv", "type": "ADME, organism-based, Canis lupus familiaris", "parameters": "dose 0.5 mg/kg, route intravenous", "details": "in vivo", "in_short": "as §4"}, "[23]": {"test_system": "Rattus norvegicus", "test": "Sleep promoting effect in ip dosed free moving Wistar rat with chronically implanted electrodes assessed as by polysomnogram recordings method", "details": "read-out: MED"}, "[24]": {"test": "Clearance in Sprague-Dawley rat at 2 mg/kg, iv", "type": "ADME, organism-based", "parameters": "dose 2 mg/kg, route intravenous", "details": "in vivo", "in_short": "as §1"}, "[25]": {"test_system": "Rattus norvegicus", "test": "Sleep promoting effect in free moving Wistar rat with chronically implanted electrodes assessed as reduction in latency until total sleep at 3 to 30 mg/kg, ip by polysomnogram recordings method", "type": "functional, organism-based", "in_short": "as §3"}, "[26]": {"test": "Drug excretion in rat urine", "type": "ADME", "details": "read-out: Drug excretion"}, "[27]": {"test": "Tmax in dog at 3 mg/kg, po", "type": "ADME, organism-based, Canis lupus familiaris", "parameters": "dose 3 mg/kg, route oral", "details": "in vivo", "in_short": "as §2"}}, "note": "Activity calls are given as the source filed them. No cut-off for these calls is given here."}
{"smiles": "CCN(CCn1ccc(-c2ccc(F)cn2)n1)C(=O)c1ccccc1-n1nccn1", "values": [{"measurement": "Activity", "setting": "[1]", "value": 66, "unit": "%"}, {"measurement": "Vd", "setting": "[2]", "value": 1.71, "unit": "L/kg"}, {"measurement": "Tmax", "setting": "[3]", "value": 50, "unit": "min"}, {"measurement": "Activity", "setting": "[4]", "value": "Active"}, {"measurement": "half-life", "setting": "[5]", "value": 57.7, "unit": "min"}, {"measurement": "bioavailability", "setting": "[6]", "value": 80.2, "unit": "%"}, {"measurement": "Activity", "setting": "[7]", "value": "inactive"}, {"measurement": "Cmax", "setting": "[8]", "value": 728, "unit": "nM"}, {"measurement": "Vd", "setting": "[9]", "value": 0.745, "unit": "L/kg"}, {"measurement": "Kp", "setting": "[10]", "value": 0.17}, {"measurement": "metabolised at 0.25 h, 5 µM", "setting": "[11]", "value": 24.1, "unit": "%"}, {"measurement": "bioavailability", "setting": "[12]", "value": 14.9, "unit": "%"}, {"measurement": "Kb", "setting": "[13]", "value": 5.08, "unit": "nM"}, {"measurement": "Activity", "setting": "[14]", "value": "Non-toxic"}, {"measurement": "solubility", "setting": "[15]", "value": 30.2, "unit": "µg/mL"}, {"measurement": "metabolised at 0.25 h, 5 µM", "setting": "[16]", "value": 7.3, "unit": "%"}, {"measurement": "Kp", "setting": "[17]", "value": 0.06}, {"measurement": "metabolised at 0.25 h, 5 µM", "setting": "[18]", "value": 79.9, "unit": "%"}, {"measurement": "Kb", "setting": "[19]", "value": 6.06, "unit": "nM"}, {"measurement": "dose excreted", "setting": "[20]", "value": 0.2, "unit": "%"}, {"measurement": "half-life", "setting": "[21]", "value": 17.9, "unit": "min"}, {"measurement": "clearance", "setting": "[22]", "value": 9.97, "unit": "mL/min/kg"}, {"measurement": "minimal effective dose", "setting": "[23]", "value": 3, "unit": "mg/kg"}, {"measurement": "clearance", "setting": "[24]", "value": 66, "unit": "mL/min/kg"}, {"measurement": "Activity", "setting": "[25]", "value": "Dose-dependent effect"}, {"measurement": "dose excreted", "setting": "[26]", "value": 0.4, "unit": "%"}, {"measurement": "Tmax", "setting": "[27]", "value": 40, "unit": "min"}]}
